Only some compounds are listed: those with a hit (about 2.3% of all), similar ones and a draw of the others.
TRPC4 block: inhibitors of mouse TRPC4 channel; Q9QUQ5; HEK293 TRPC4beta/mu-opioid, DAMGO-evoked Fluo4 calcium flux; active compounds read low; B-score at 10 µM; 300,000 tested, 0.39% active; AID 2247;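 active = B-score over 3 SD under the library average, no early fluorescence shift, positive overall ratio signal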
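material = TRPC4beta/mu-opioid receptor HEK293 cell line | probe or stimulus = sequential submaximal and maximal DAMGO stimulation | compound dosing = one concentration per compound | measured by = Fluo4 Ca2+ flux fluorescence | evaluation = integrated fluorescence ratio relative to baseline, converted to per-well B score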
TRPC6 activator: activates the mouse TRPC6 cation channel; HEK293-TRPC6 membrane potential dye fluorescence; active compounds read high; B-score at 10 µM; 310,000 tested, 0.13% active; AID 2550;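 active = B-score of the integrated fluorescence ratio above library mean plus 3 SD, and starting fluorescence ratio within library mean plus 5 SD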;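 note: higher score means more depolarization so channel activation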
TRPC6 inhibitor: inhibitors of mouse TRPC6 channel. AID 2553. 310,000 tested, 1.1% active. HEK293-TRPC6, membrane potential dye, ACh-evoked depolarization; active compounds read low. B-score at 10 µM;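 active = B-score under library mean minus 3 SD, initial fluorescence not abnormally high, positive integrated signal ratio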;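 note: B-score derived from integrated fluorescence ratio over the kinetic read; more negative B-score means stronger inhibition of depolarization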
TRPC4 potent: TRPC4 (mouse) allosteric potentiation. 310,000 tested, 0.42% active. HEK293 TRPC4beta/mu-opioid, DAMGO EC20, Fluo-4 Ca2+ flux; active compounds read high. AID 2227. B-score at 10 µM;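 active = B-score of calcium response area above 5 SD of library B-scores, with initial fluorescence ratio within 5 SD of library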
TRPC4 act: opens the mouse TRPC4 cation channel; Q9QUQ5; HEK293 TRPC4beta/mu-opioid, Fluo4 calcium fluorescence; active compounds read high; B-score at 10 µM; 310,000 tested, 0.49% active; AID 2237;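 active = B-score above 5 SD of library B-scores, and initial fluorescence ratio not above library mean plus 5 SD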;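 note: positive B-score marks a calcium rise read as TRPC4 activation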
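Technique: kinetic Fluo4 calcium fluorescence; Test system: TRPC4beta and mu-opioid receptor HEK293 stable cells; Measure: B-scored integrated calcium fluorescence ratio; Benchmarks: low control buffer alone, high control maximal DAMGO; Schedule: 45 min room-temperature Fluo4 loading, 110 s read.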
Each line names hits and unclear results; the compound was inactive in the other large screens.

COc1ccc(CN2CCC(n3nccc3NC(=O)CCc3ccccc3)CC2)c(C)c1C	TRPC4 act 82
Cc1ccc(C2c3c(C)nn(-c4ccc([N+](=O)[O-])cc4)c3N=C3C(=O)Nc4ccccc4N32)cc1 (stereo unspecified)	TRPC6 inhibitor -5.28
Cc1csc(Nc2nc(N)c(C(=O)Nc3ccccc3)o2)n1	none
CCN(C(=O)c1cnc(NC(C)C)cc1C(F)(F)F)c1ccc(Cl)cc1Cl	TRPC4 block -6
COc1cc(OC)cc(C(=O)Nc2cccc(NC(=O)c3ccccc3)c2)c1	none
CC(Sc1nnnn1-c1ccccc1)C(=O)Nc1ccc(N2CCN(C)CC2)cc1 (stereo unspecified)	TRPC4 act 47
CN(C)CCCN(C(=O)c1ccc(C(=O)c2ccccc2)cc1)c1nc2cc3c(cc2s1)OCO3	none
O=[N+]([O-])c1cc(Cl)ccc1N1CCCCC1	none
Cc1cc(C(=O)Cn2nnc3ccccc3c2=O)c(C)n1-c1ccccc1F	TRPC4 potent 14
O=C1CCCc2ccccc2N1Cc1ccccc1	none
CCOc1ccccc1N(CC(=O)N1CCOCC1)S(=O)(=O)c1ccc(SC)cc1	TRPC4 act 175
COc1ccc(C(CNC(=O)C2CCN(S(=O)(=O)c3ccc(F)cc3)CC2)N(C)C)cc1 (stereo unspecified)	TRPC4 act 137
CCCOc1ccc(Br)cc1/C=N/O	TRPC4 block -6
CC(=O)Oc1c(C)cc(O)c2ccccc12	TRPC4 potent 17
CN(C)C(CNC(=O)Nc1cccc(Cl)c1)c1cccnc1 (stereo unspecified)	TRPC4 act 65
O=C(N/N=C/c1cc2c(cc1Br)OCO2)c1cc2ccccc2o1	TRPC4 block -7
Cc1ccc(/C=C2\SC(N3CCCCC3)=NC2=O)cc1	TRPC4 potent 12
CNC(=O)NC(=O)COc1ccc2oc3c(c2c1)CCCC3	none
COc1ccccc1N1CCN(C(c2cccs2)C(C)NC(=O)c2ccco2)CC1 (stereo unspecified)	TRPC4 act 103
CC1CCCCC1NC(=O)c1c(O)nc2ccccn2c1=O (stereo unspecified)	none
COC(=O)c1ccc(NC(=O)C2CCCN(S(C)(=O)=O)C2)cc1 (stereo unspecified)	none
CC1(c2ccc(Cl)cc2Cl)NC(=O)N(CC(=O)Nc2ccc3[nH]c(=O)[nH]c3c2)C1=O (stereo unspecified)	none
CCn1c(-c2cc(-c3ccc(C)c(C)c3)nc3ccccc23)n[nH]c1=S	none
CCOC(=O)N1CCN(S(=O)(=O)c2ccc(C(=O)NNc3nc4c(C)cc(C)cc4s3)cc2)CC1	TRPC4 potent 10
CCCN(CCC)CCCNC(=O)c1cc2c(=O)[nH]c3ccccc3c2s1	TRPC4 act 80
COc1ccc(-c2c(C)[nH]n3c(=O)c(Cc4ccccc4)c(C)nc23)cc1	TRPC4 block -6
CCCc1cc(CNC(=O)C2CCC(=O)N(Cc3ccccc3OC)C2)on1 (stereo unspecified)	none
CN(C)c1ccc(C(C(=O)NC2CCCCC2)N(Cc2ccco2)C(=O)c2snc(C(N)=O)c2N)cc1 (stereo unspecified)	none
Cc1ccccc1N(C(=O)c1snc(C(N)=O)c1N)C(C)C(=O)NC1CCCCC1 (stereo unspecified)	TRPC4 block -6
O=Cc1ccc(C(=O)OCC(=O)Nc2ccc(F)cc2F)cc1	none
Cc1ccc(-n2ncc3c2CC(C)(C)CC3NC(=O)CCc2ccc(=O)[nH]n2)cc1 (stereo unspecified)	none
CN(C)/C=C1\C(=O)N(c2ccc([N+](=O)[O-])cc2)N=C1c1ccccc1	TRPC4 block -6, TRPC4 act 47
CC(C)CN1CCC(=O)N([C@H](CSc2ccc(Br)cc2)Cc2ccccc2)CC1	none
COc1ccc(-c2csc(N(CCCN(C)C)C(=O)c3cccs3)n2)cc1	TRPC4 act 56
COc1cc(NC(=O)CCN2CCN(CCO)CC2)cc(OC)c1	TRPC4 act 45
CCCN1CCC(=O)N([C@H](CSc2ccc(OC)cc2)Cc2ccccc2)CC1	none
C=CCN1C(=O)c2ccc(C(=O)N(CCC)CC(=O)Nc3ccccc3C)cc2C1=O	none
